The values that follow come from paper PMC4550085 (Chemical communications (Cambridge, England), 2015).

The subject of data set [1] is HeLa cells. The experiment in a line: FACS analysis of total cellular uptake of Rho-labelled CPPs. It counts as cell-based. As to conditions: for Total cellular uptake (MFI^Rho, %): relative to Tat (100%), 5 µM Rho-labelled peptide, 2 h. A digest of the protocol:
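Total uptake: HeLa cells were treated for 2 h with 5 µM rhodamine-labelled peptide and analysed by FACS with excitation at 561 nm. MFI was background-subtracted. Values are relative to the Tat conjugate (100%) and are mean ± SD of three independent experiments.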
On the technique in general: A flow cytometer gives signals particle by particle.

The subject of data set [2] is HeLa cells. The experiment in a line: FACS analysis of cytosolic delivery of NF-labelled CPPs. To be noted: 2 h; for cytosolic delivery efficiency relative to Tat: 5 µM NF-labelled peptides; for Cytosolic delivery (MFI^NF, %): relative to Tat (100%), 5 µM NF-labelled peptide. It counts as cell-based. In outline: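 HeLa cells were exposed for 2 h to 5 µM naphthofluorescein-labelled peptide and analysed by FACS with excitation at 633 nm. Background fluorescence was subtracted from the mean fluorescence intensity (MFI). Values are relative to the Tat conjugate (100%) and are mean ± SD of three independent experiments.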

The test system of data set [3] is HeLa cells. In words: Endosomal escape efficiency calculated from NF and Rho MFI. It counts as cell-based. As to conditions: for Endosomal escape efficiency (γ, %): relative to Tat (100%), calculated from MFI^NF/MFI^Rho; for endosomal escape efficiency relative to Tat: γ=(MFI NF/MFI Rho)/(MFI Tat NF/MFI Tat Rho), HeLa cells, 5 µM.
The subject of data set [4] is HeLa cells. In words: Live-cell confocal microscopy of labelled CPPs. It counts as cell-based. To be noted: 5 µM for 2 h.
For data set [5] the following is noted: cited from earlier work.
Data set [6] in a line: pH titration of fluorescence intensity of the dyes and CPP-dye adducts. It counts as physicochemical.
Data set [7] relates to HeLa cells. The experiment in a line: MTT cytotoxicity assay. To be noted: up to 25 µM concentration. It counts as cell-based. A general note: Formazan colour is commonly taken as a measure of viable cells.
The conditions of data set [8]: previously shown; cited from earlier work.

For nonaarginine [R9], the “Total cellular uptake (MFI^Rho, %)” value in the data set on HeLa cells [1] is recorded as 114%. In the data set on HeLa cells [2], the “cytosolic delivery efficiency relative to Tat” value is ~ 2 fold and the “Cytosolic delivery (MFI^NF, %)” value stood at 197%. In addition, in the data set with HeLa cells [3], the “Endosomal escape efficiency (γ, %)” value is recorded as 173% and the “endosomal escape efficiency relative to Tat” value is 1.7 fold. In the data set on HeLa cells [4], the intracellular fluorescence pattern entry was “diffuse fluorescence in both cytoplasmic and nuclear regions”. Further, the “cytosolic delivery efficiency relative to Tat, pCAP-based assay” value in data set [5] is given as 3 fold.
For rhodamine, in data set [6] (pH range of 5–10, Ex/Em 545/590 nm), the “change in fluorescence intensity with pH” value was “no significant change in fluorescence intensity”.
On to YGRKKRRQRRR [Tat], for which the “Total cellular uptake (MFI^Rho, %)” value with HeLa cells [1] was determined as 100%. For the same substance, the “Cytosolic delivery (MFI^NF, %)” value in the data set with HeLa cells [2] was determined as 100%. The “Endosomal escape efficiency (γ, %)” value in the data set on HeLa cells [3] was 100%. Besides, in the data set with HeLa cells [4], the intracellular fluorescence pattern result is “diffuse fluorescence in both cytoplasmic and nuclear regions”.
In the case of cyclo(FΦRRRRQ) (head to tail) [cFΦR4], in data set [6] (dye attached to the glutamine side chain of cFΦR4, pH titration), the “pH profile of CPP-dye adduct compared with the unmodified dye” value is listed as “essentially identical pH profiles”. The “total cellular uptake relative to Tat” value in the data set on HeLa cells [1] (5 µM Rho-labelled peptides) is 2.3 fold. For the same substance, in the data set on HeLa cells [2], the “cytosolic delivery efficiency relative to Tat” value is recorded as ~ 10 fold and the “Cytosolic delivery (MFI^NF, %)” value is recorded as 1006%. Further, in the data set on HeLa cells [3], the “Endosomal escape efficiency (γ, %)” value is reported as 433% and the “endosomal escape efficiency relative to Tat” value is given as 4.3 fold. Besides, the “cytotoxicity, MTT assay” value in the data set on HeLa cells [7] was “Neither peptide showed any significant toxicity”. Moreover, the “cytosolic delivery efficiency relative to Tat, pCAP-based assay” value in data set [5] is recorded as 12 fold. Moreover, the “cytosolic delivery efficiency relative to Tat and R9” value in data set [8] is 4–12 fold.
